Measured values: ChEMBL document CHEMBL5705885, “CYT387, a selective JAK1/JAK2 inhibitor: in vitro assessment of kinase selectivity and preclinical studies using cell lines and primary cells from polycythemia vera patients” (Leukemia, 2009)

Experiments:
Aurora kinase B [1] = biological target: T1, Aurora kinase B (Homo sapiens, UniProt Q96GD4); conditions: dose 100.0 nM
[2] = biological target: Fibroblast growth factor receptor 1 (Homo sapiens, UniProt P11362); assay: Inhibition of FGFR1 (unknown origin)
Ephrin type-B receptor 1 = Ephrin type-B receptor 1 (Homo sapiens, UniProt P54762); assay: Inhibition of EPHB1 (unknown origin)
[3] = biological target: Serine/threonine-protein kinase BRSK1 (Homo sapiens) (UniProt Q8TDC3); conditions: dose 100.0 nM
[4] = biological target: Mitogen-activated protein kinase kinase kinase kinase 2 (Homo sapiens) (UniProt Q12851); conditions: dose 100.0 nM
[5] = biological target: Serine/threonine-protein kinase Nek6 (Homo sapiens, UniProt Q9HC98); assay: Inhibition of NEK6 (unknown origin)
[6] = biological target: Inhibitor of nuclear factor kappa-B kinase subunit beta (Homo sapiens, UniProt O14920); assay: Inhibition of IKBKB (unknown origin)
[7] = biological target: T2, Calcium/calmodulin-dependent protein kinase type 1D (Homo sapiens, UniProt Q8IU85); conditions: dose 100.0 nM
[8] = biological target: T3, High affinity nerve growth factor receptor (Homo sapiens, UniProt P04629); assay: Inhibition of NTRK1 (unknown origin)
[9] = biological target: Serine/threonine-protein kinase 25 (Homo sapiens, UniProt O00506); assay: Inhibition of STK25 (unknown origin)
[10] = biological target: Macrophage colony-stimulating factor 1 receptor (Homo sapiens, UniProt P07333); conditions: dose 100.0 nM
[11] = biological target: Platelet-derived growth factor receptor beta (Homo sapiens, UniProt P09619); assay: Inhibition of PDGFRB (unknown origin)
[12] = biological target: Mitogen-activated protein kinase 9 (Homo sapiens) (UniProt P45984); conditions: dose 100.0 nM
[13] = biological target: Macrophage-stimulating protein receptor (Homo sapiens, UniProt Q04912); assay: Inhibition of MST1R (unknown origin)
[14] = biological target: T2, Calcium/calmodulin-dependent protein kinase type 1D; assay: Inhibition of CAMK1 delta (unknown origin)
[15] = biological target: Serine/threonine-protein kinase TBK1 (Homo sapiens) (UniProt Q9UHD2); conditions: dose 100.0 nM
[16] = biological target: Homeodomain-interacting protein kinase 1 (Homo sapiens, UniProt Q86Z02); assay: Inhibition of HIPK1 (unknown origin)
[17] = biological target: Serine/threonine-protein kinase MARK1 (Homo sapiens, UniProt Q9P0L2); conditions: dose 100.0 nM
[18] = biological target: Signal transducer and activator of transcription 3 (Homo sapiens) (UniProt P40763); assay: Inhibition of STAT3 phosphorylation in human HEL cells by Western blot analysis; type: cell-based; conditions: dose 0.1-5 µM
[19] = biological target: Protein kinase C alpha type (Homo sapiens, UniProt P17252); assay: Inhibition of PRKCA (unknown origin)
[20] = biological target: Serine/threonine-protein kinase Nek9 (Homo sapiens, UniProt Q8TD19); assay: Inhibition of NEK9 (unknown origin)
[21] = biological target: Interleukin-1 receptor-associated kinase 4 (Homo sapiens, UniProt Q9NWZ3); assay: Inhibition of IRAK4 (unknown origin)
[22] = biological target: Ephrin type-B receptor 1 (Homo sapiens) (UniProt P54762); conditions: dose 100.0 nM
BaF3 [23] = assay: Antiproliferative activity against mouse BaF3 cells harboring MPLW515L measured after 72 hrs by Alamar blue staining based analysis; type: functional, cell-based; conditions: BaF3, 72 h
How it was run: (§1)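 Ba/F3 murine cells expressing JAK2V617F or MPLW515L. Compound stocks in DMSO were diluted into culture medium. After 72 h at 37 °C in 5% CO2, proliferation was quantified with the Alamar Blue assay.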

[24] = biological target: cAMP-dependent protein kinase catalytic subunit alpha (Homo sapiens, UniProt P17612); assay: Inhibition of PRKACA (unknown origin)
[25] = biological target: Serine/threonine-protein kinase PLK1 (Homo sapiens, UniProt P53350); assay: Inhibition of PLK1 (unknown origin)
[26] = biological target: AMP-activated protein kinase (AMPK) alpha-1/beta-1/gamma-1 (Homo sapiens, UniProt P54619+Q13131+Q9Y478); assay: Inhibition of AMPK alpha1/beta1/gamma1 (unknown origin); type: protein-complex assay
[27] = biological target: Proto-oncogene tyrosine-protein kinase ROS (Homo sapiens, UniProt P08922); assay: Inhibition of ROS1 (unknown origin)
[28] = biological target: Tyrosine-protein kinase FRK (Homo sapiens, UniProt P42685); assay: Inhibition of FRK (unknown origin)
Ephrin type-B receptor 3 = Ephrin type-B receptor 3 (Homo sapiens, UniProt P54753); assay: Inhibition of EPHB3 (unknown origin)
BaF3 [29] = assay: Antiproliferative activity against mouse BaF3 cells harboring JAK2V617F mutant measured after 72 hrs by Alamar blue staining based analysis; type: functional, cell-based; conditions: BaF3, 72 h
How it was run: as §1

[30] = biological target: Tyrosine-protein kinase receptor TYRO3 (Homo sapiens, UniProt Q06418); assay: Inhibition of TYRO3 (unknown origin)
[31] = biological target: Serine/threonine-protein kinase PAK 4 (Homo sapiens, UniProt O96013); assay: Inhibition of PAK4 (unknown origin)
[32] = biological target: Tyrosine-protein kinase ABL1 (Homo sapiens) (UniProt P00519); conditions: dose 100.0 nM
[33] = biological target: Mitogen-activated protein kinase kinase kinase 8 (Homo sapiens, UniProt P41279); conditions: dose 100.0 nM
Insulin receptor = Insulin receptor (Homo sapiens, UniProt P06213); assay: Inhibition of INSR (unknown origin)
[34] = biological target: Mitogen-activated protein kinase 10 (Homo sapiens) (UniProt P53779); conditions: dose 100.0 nM
Aurora kinase B [35] = biological target: T1, Aurora kinase B; assay: Inhibition of AURKB (unknown origin)
[36] = biological target: Ribosomal protein S6 kinase alpha-5 (Homo sapiens, UniProt O75582); assay: Inhibition of RPS6KA5 (unknown origin)
[37] = biological target: Beta-adrenergic receptor kinase 1 (Homo sapiens, UniProt P25098); assay: Inhibition of ADRBK1 (unknown origin)
[38] = biological target: Tyrosine-protein kinase Fyn (Homo sapiens, UniProt P06241); assay: Inhibition of FYN (unknown origin)
[39] = biological target: Inhibitor of nuclear factor kappa-B kinase subunit beta (Homo sapiens) (UniProt O14920); conditions: dose 100.0 nM
CMK = assay: Antiproliferative activity against human CMK cells harboring JAK3A572V mutant measured after 72 hrs by Alamar blue staining based analysis; type: functional, cell-based
How it was run: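 Cells were exposed for 72 h at 37 °C under 5% CO2 to compound made up as DMSO stock and diluted in culture medium. Proliferation was then read by Alamar Blue.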

[40] = biological target: T3, High affinity nerve growth factor receptor; conditions: dose 100.0 nM
[41] = biological target: Protein-tyrosine kinase 6 (Homo sapiens, UniProt Q13882); assay: Inhibition of PTK6 (unknown origin)

T1 sequence (Q96GD4 whole entry): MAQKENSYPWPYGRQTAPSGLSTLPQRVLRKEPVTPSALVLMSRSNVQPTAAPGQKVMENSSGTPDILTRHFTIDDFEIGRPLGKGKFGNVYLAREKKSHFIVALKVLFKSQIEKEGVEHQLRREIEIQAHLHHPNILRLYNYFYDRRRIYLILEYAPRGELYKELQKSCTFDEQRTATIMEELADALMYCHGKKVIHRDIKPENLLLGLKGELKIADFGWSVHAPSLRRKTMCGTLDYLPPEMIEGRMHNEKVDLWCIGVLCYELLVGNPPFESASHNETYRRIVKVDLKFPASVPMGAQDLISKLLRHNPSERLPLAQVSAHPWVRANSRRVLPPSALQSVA
Macrophage-stimulating protein receptor, sequence (Q04912 25-304 limits assumed): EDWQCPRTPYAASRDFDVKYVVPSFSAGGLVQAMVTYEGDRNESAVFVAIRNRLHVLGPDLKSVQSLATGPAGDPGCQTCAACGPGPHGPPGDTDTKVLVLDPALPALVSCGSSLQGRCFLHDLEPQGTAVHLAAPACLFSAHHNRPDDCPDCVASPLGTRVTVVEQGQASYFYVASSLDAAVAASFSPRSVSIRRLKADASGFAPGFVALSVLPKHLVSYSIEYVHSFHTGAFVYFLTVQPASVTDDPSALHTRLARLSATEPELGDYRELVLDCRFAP
Macrophage-stimulating protein receptor, sequence (Q04912 310-1400 limits assumed): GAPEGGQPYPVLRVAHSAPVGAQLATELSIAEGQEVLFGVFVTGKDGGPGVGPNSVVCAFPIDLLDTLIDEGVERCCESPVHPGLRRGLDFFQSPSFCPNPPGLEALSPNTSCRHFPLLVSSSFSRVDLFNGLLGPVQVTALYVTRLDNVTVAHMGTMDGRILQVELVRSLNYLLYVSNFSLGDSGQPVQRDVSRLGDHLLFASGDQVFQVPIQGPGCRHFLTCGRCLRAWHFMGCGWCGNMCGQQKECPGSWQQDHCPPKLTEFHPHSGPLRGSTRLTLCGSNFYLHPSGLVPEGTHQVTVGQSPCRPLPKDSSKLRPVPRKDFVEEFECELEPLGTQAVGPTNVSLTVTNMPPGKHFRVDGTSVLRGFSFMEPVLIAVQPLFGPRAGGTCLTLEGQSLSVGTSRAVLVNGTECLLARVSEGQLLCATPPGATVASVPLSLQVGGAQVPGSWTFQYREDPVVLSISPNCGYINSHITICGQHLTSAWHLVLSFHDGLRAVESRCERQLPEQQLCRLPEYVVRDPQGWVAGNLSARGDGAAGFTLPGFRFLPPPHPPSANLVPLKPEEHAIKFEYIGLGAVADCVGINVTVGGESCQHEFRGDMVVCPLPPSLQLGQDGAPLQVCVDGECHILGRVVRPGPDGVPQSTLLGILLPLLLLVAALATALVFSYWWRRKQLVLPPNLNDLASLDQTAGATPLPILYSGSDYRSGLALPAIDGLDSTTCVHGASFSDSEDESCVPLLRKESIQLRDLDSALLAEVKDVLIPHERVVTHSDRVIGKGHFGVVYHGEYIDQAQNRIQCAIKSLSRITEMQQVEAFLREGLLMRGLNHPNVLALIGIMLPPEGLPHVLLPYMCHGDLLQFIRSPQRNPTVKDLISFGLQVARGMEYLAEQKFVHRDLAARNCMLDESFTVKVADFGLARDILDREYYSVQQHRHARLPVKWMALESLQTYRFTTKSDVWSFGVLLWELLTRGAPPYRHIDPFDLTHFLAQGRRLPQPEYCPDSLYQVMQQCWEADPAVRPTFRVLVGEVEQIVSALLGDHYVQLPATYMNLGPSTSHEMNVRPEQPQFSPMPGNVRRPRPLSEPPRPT
Homeodomain-interacting protein kinase 1, sequence (Q86Z02 whole entry): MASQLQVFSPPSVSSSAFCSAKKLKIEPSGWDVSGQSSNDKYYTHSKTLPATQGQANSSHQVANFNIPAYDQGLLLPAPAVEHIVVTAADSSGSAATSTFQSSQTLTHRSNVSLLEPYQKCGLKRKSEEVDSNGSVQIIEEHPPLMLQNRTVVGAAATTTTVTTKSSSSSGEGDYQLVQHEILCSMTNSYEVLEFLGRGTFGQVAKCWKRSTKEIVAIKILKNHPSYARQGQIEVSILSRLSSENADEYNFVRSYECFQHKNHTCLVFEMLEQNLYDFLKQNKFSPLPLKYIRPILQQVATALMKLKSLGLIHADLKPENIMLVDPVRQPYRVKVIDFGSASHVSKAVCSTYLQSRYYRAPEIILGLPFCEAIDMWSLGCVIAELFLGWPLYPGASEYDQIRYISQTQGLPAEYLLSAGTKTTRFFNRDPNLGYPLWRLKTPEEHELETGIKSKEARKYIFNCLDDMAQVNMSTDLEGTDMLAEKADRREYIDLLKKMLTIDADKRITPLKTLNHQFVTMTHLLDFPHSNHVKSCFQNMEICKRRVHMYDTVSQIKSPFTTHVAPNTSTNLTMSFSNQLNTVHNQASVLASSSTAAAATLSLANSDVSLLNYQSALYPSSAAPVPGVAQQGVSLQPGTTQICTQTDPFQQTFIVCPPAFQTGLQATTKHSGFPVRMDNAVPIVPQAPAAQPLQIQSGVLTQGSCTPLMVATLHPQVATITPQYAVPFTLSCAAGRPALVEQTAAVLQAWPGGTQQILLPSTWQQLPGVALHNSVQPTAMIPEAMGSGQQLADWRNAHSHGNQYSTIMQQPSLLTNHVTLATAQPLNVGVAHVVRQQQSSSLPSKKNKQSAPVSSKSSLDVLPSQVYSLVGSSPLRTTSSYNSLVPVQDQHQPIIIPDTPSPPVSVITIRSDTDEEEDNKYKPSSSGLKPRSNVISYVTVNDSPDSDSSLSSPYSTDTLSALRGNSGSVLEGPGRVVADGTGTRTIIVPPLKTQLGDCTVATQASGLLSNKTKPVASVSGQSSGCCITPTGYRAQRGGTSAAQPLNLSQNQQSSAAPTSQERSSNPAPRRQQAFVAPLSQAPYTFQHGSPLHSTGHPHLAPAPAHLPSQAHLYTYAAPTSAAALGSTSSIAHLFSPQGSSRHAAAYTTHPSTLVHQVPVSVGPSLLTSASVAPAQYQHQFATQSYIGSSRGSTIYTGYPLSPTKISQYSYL
Signal transducer and activator of transcription 3 (Homo sapiens), sequence (P40763 whole entry): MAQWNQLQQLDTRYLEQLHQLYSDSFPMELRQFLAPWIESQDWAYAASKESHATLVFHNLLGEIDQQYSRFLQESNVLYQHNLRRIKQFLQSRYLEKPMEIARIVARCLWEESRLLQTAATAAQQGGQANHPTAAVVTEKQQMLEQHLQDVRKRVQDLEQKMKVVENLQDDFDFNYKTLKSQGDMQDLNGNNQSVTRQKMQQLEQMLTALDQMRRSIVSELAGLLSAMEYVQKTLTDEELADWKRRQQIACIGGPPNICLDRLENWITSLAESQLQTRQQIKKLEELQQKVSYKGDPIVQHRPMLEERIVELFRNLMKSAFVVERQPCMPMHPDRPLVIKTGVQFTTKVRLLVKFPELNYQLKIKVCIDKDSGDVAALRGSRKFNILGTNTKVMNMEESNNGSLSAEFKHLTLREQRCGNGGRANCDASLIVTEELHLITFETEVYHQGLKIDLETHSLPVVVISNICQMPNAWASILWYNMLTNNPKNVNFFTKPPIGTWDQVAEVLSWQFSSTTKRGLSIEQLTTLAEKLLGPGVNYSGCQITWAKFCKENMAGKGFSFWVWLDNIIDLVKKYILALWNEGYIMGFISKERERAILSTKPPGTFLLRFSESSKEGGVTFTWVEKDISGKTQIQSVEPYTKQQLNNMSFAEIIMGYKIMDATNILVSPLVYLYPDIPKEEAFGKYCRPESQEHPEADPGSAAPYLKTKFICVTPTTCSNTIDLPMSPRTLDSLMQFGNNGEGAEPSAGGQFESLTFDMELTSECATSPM
Serine/threonine-protein kinase 25, sequence (O00506 whole entry): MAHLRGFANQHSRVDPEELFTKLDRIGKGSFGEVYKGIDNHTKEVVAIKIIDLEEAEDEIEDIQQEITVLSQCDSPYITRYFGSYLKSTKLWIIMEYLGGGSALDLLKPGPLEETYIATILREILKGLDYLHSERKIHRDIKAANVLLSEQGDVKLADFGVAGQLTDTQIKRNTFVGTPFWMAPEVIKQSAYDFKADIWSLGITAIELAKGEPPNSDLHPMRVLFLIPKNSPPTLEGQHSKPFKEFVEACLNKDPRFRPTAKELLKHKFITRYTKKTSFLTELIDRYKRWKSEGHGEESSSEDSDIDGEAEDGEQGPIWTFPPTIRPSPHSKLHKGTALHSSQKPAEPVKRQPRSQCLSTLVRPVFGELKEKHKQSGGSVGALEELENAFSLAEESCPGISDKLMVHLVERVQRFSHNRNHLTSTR
Mitogen-activated protein kinase 9 (Homo sapiens), sequence (P45984 whole entry, looked up): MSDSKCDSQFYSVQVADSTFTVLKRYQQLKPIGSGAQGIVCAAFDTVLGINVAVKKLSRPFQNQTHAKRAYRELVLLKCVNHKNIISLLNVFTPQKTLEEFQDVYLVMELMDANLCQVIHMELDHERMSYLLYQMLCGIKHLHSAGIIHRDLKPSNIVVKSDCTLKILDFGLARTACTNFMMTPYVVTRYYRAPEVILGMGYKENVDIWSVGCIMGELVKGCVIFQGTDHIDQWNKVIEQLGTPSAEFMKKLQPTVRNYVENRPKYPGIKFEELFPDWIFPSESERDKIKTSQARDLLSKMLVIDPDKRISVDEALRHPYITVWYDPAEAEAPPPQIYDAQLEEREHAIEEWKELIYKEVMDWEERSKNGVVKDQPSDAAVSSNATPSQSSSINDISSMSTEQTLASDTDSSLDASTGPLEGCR
Interleukin-1 receptor-associated kinase 4, sequence (Q9NWZ3 whole entry): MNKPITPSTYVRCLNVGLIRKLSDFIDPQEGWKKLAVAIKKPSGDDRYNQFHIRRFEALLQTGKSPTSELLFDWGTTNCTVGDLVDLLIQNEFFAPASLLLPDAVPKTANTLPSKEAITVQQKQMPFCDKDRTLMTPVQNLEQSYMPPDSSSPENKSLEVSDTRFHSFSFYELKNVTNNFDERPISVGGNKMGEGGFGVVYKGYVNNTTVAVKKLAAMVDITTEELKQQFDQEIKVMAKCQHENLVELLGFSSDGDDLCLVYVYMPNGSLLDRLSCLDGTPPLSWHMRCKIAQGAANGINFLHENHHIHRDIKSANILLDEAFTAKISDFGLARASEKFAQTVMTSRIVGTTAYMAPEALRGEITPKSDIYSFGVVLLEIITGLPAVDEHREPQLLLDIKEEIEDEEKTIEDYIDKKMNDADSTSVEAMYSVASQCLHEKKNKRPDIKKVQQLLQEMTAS

inhibition (Aurora kinase B [1]): < 50% | IC50 [2]: > 1000 nM | IC50 (Ephrin type-B receptor 1): < 1000 nM | inhibition [3]: < 50% | inhibition [4]: < 50% | IC50 [5]: > 1000 nM | IC50 [6]: < 1000 nM | inhibition [7]: < 50% | IC50 [8]: < 1000 nM | IC50 [9]: > 1000 nM | inhibition [10]: < 50% | IC50 [11]: > 1000 nM | inhibition [12]: < 50% | IC50 [13]: < 1000 nM | IC50 [14]: < 1000 nM | inhibition [15]: > 50% | IC50 [16]: < 1000 nM | inhibition [17]: < 50% | inhibition [18]: Dose-Dependent Effect | IC50 [19]: > 1000 nM | IC50 [21]: > 1000 nM | inhibition [22]: < 50% | IC50 (BaF3 [23]): 200 nM | IC50 [24]: > 1000 nM | IC50 [25]: > 1000 nM | IC50 [26]: < 1000 nM | IC50 [27]: < 1000 nM | IC50 [28]: > 1000 nM | IC50 (Ephrin type-B receptor 3): > 1000 nM | IC50 (BaF3 [29]): 1500 nM | IC50 [30]: < 1000 nM | IC50 [31]: < 1000 nM | inhibition [32]: < 50% | inhibition [33]: < 50% | IC50 (Insulin receptor): > 1000 nM | inhibition [34]: < 50% | IC50 (Aurora kinase B [35]): < 1000 nM | IC50 [36]: > 1000 nM | IC50 [37]: > 1000 nM | IC50 [38]: > 1000 nM | inhibition [39]: < 50% | inhibition [40]: < 50% | IC50 [41]: > 1000 nM
Structure (SMILES): N#CCNC(=O)c1ccc(-c2ccnc(Nc3ccc(N4CCOCC4)cc3)n2)cc1 [MOMELOTINIB]
IC50 [20]: < 1000 nM | IC50 (CMK): 700 nM
